Experimental data: ChEMBL document CHEMBL1152635, “Pyranonaphthoquinone derivatives of eleutherin, ventiloquinone L, thysanone and nanaomycin A possessing a diverse topoisomerase II inhibition and cytotoxicity spectrum” (2009)
≈ marks a conversion by molar mass, not a printed value. Calls of active or inactive are those of the source. No cut-off for these calls is given here.

Legend:
[1] = target: T1, Type II restriction enzyme XhoI (Xanthomonas vasicola) (UniProt Q9KVZ7); assay: Inhibition of Xanthomonas vasicola XhoI assessed as pBSKS cleavage at 100 uM by endonuclease assay
T1 sequence (whole entry): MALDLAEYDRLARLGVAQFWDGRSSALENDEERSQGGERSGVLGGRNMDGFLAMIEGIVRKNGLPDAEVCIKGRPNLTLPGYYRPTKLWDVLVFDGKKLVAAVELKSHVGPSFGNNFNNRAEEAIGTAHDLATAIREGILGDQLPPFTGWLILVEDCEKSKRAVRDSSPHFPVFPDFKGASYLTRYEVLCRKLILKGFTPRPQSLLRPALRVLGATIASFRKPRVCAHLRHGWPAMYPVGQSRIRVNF
Outline: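 Plasmid pBluescript with 1 unit XhoI in place of topoisomerase, using the relaxation protocol: 0.5 mM ATP, Tris-HCl/KCl/NaCl/EDTA/MgCl2/glycerol buffer pH 8.0, 1% DMSO, 37 °C for 60 min. The reaction was quenched with SDS/EDTA and treated with proteinase K. Products were resolved on 1% agarose in TBE.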

[2] = test system: Saccharomyces cerevisiae; assay: Growth inhibition of Saccharomyces cerevisiae BY4741 after 24 hrs; type: functional; conditions: for MIC50: BY4741, 24 h
Outline: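 BY4741 grown overnight at 30 °C in YPD and taken at log phase (~0.6 OD660/ml), then diluted into fresh YPD at 0.01 OD660/ml. Compounds were given in 1% DMSO at twofold steps from 1 to 128. Growth at 30 °C for 24 h was read as OD660 and normalised to a DMSO-only control. MIC50 (50% growth inhibition) was derived from relative growth versus log10 concentration.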

[3] = test system: Nucleic Acid; assay: Induction of DNA intercalation in pRYG DNA at 100 uM by agarose gel electrophoresis; type: nucleic-acid assay
[4] = target: DNA topoisomerase 2-alpha (Homo sapiens) (UniProt P11388); assay: Inhibition of human topoisomerase 2alpha-mediated kinetoplast DNA decatenation at 100 uM
DNA topoisomerase 2-alpha (Homo sapiens), sequence (P11388 whole entry): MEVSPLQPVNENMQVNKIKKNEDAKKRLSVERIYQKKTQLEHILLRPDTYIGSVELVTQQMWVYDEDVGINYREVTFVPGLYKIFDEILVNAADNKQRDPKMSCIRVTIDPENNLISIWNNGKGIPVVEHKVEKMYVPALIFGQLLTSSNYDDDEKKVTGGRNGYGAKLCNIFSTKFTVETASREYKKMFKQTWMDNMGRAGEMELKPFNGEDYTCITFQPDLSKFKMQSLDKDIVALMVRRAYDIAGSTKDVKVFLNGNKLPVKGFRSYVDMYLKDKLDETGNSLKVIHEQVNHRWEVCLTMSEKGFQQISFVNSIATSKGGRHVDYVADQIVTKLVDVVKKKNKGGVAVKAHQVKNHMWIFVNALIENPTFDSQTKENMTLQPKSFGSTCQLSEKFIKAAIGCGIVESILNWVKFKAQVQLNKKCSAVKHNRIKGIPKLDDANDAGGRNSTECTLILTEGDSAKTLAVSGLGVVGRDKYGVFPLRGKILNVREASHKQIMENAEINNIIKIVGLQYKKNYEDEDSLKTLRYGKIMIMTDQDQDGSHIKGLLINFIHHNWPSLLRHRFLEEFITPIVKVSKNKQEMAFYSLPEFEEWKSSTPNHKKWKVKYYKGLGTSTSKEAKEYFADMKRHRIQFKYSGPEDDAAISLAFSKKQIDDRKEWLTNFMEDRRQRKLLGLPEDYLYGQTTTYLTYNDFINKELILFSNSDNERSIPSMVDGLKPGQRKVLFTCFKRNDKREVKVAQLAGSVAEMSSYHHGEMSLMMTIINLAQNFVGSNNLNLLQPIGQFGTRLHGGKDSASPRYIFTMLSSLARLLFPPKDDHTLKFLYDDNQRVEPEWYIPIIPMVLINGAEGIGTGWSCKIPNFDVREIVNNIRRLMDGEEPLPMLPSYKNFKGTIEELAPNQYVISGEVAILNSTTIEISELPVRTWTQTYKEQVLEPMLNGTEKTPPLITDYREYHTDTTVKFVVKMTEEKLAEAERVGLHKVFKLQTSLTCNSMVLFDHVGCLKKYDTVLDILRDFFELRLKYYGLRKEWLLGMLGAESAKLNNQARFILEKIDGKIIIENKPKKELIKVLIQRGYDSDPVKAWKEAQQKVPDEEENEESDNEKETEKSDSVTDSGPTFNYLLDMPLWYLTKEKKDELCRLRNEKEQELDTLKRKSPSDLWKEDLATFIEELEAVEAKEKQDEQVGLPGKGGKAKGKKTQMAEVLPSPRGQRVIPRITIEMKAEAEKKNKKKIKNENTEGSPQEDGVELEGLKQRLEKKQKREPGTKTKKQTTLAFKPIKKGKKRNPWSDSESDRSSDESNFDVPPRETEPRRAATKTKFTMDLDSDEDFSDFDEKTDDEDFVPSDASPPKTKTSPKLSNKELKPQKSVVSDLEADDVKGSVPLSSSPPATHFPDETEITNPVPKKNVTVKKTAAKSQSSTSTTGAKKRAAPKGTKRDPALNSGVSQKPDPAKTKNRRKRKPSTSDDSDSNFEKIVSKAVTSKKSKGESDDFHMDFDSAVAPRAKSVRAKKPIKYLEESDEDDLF
Outline: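 Incubation was 60 min at 37 °C, then SDS stop and proteinase K (55 °C, 30 min). Samples ran on 1% agarose containing ethidium bromide. Activity was scored as the ratio of nicked plus supercoiled minicircles to kDNA.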

[5] = target: DNA topoisomerase 2-alpha (Homo sapiens) (UniProt P11388); assay: Inhibition of human topoisomerase 2alpha-mediated relaxation of double-stranded pRYG DNA at 100 uM by agarose gel electrophoresis
Outline: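 Purified human topoisomerase IIα (3 units) was added last. Incubation was 37 °C for 60 min, quenched with 1% SDS/25 mM EDTA, then proteinase K. Products ran on 1% agarose in TBE without ethidium bromide and were stained afterward.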

Row | SMILES | inhibition [1] | MIC [2] | Activity [3] | inhibition [4] | inhibition [5] | MIC50 [2] [µM]
1 | C[C@H]1CC2=C(C(=O)c3c(O)cccc3C2=O)[C@@H](C)O1 | inactive | Active | inactive | Active | – | –
2 | COc1cc(O)c2c(c1)C(=O)C1=C(CO[C@@H](C)C1)C2=O | inactive | – | inactive | Active | Active | –
3 | COc1cc(OC)c2c(c1)C(=O)C1=C(C2=O)[C@@H](C)O[C@@H](C)C1 | inactive | – | inactive | Active | – | –
4 | COc1ccc2c(c1)C(=O)C1=C(C[C@H](CC(=O)O)O[C@@H]1C)C2=O (racemic) | inactive | Active | inactive | Active | Active | –
5 | COc1cc(OC)c2c(c1)C(=O)C1=C(CO[C@@H](C)C1)C2=O | inactive | – | inactive | Active | Active | –
6 | C[C@H]1O[C@@H](CC(=O)O)CC2=C1C(=O)c1ccccc1C2=O | inactive | – | inactive | Active | – | 5 (≈ 1.43 µg/mL)
7 | C[C@@H]1CC2=C(C(=O)c3ccccc3C2=O)[C@H](C)O1 | inactive | Active | inactive | Active | – | –
8 | C[C@H]1CC2=C(C(=O)c3ccccc3C2=O)[C@@H](C)O1 | inactive | Active | inactive | Active | – | –
9 | C[C@H]1CC2=C(CO1)C(=O)c1c(O)cc(O)cc1C2=O | inactive | Active | inactive | Active | Active | –
10 | COc1cc([C@@H]2c3cc4c(cc3[C@@H](O[C@@H]3O[C@@H]5CO[C@@H](C)O[C@H]5[C@H](O)[C@H]3O)[C@H]3COC(=O)[C@H]23)OCO4)cc(OC)c1O | inactive | – | inactive | – | Active | –
11 | COc1cccc2c1C(=O)C1=C(C[C@H](C)O[C@@H]1C)C2=O | inactive | – | inactive | Active | inactive | 80 (≈ 21.8 µg/mL)
12 | CC(C)Oc1cc(OC(C)C)c2c(c1)C(=O)C1=C(CO[C@@H](C)C1)C2=O | inactive | – | inactive | Active | Active | –
13 | C[C@H]1CC2=C(C(=O)c3ccccc3C2=O)[C@H](O)O1 | inactive | Active | inactive | Active | – | –
14 | COc1cc(O)c2c(c1)C(=O)C1=C(C2=O)[C@@H](C)O[C@@H](C)C1 | inactive | – | inactive | Active | inactive | 5 (≈ 1.44 µg/mL)
15 | C[C@H]1CC2=C(C(=O)c3c(O)cc(O)cc3C2=O)[C@H](O)O1 | inactive | inactive | inactive | Active | inactive | –
16 | Cc1c2ccncc2c(C)c2c1[nH]c1ccccc12 | inactive | – | Active | – | Active | –
